The results in this text go back to publication PMC9798254 (Protein Science : A Publication of the Protein Society, 2023).

The structures appear in SMILES notation.

Common to all, as to assay: coupled photometric phosphate release assay
Assay type in all cases: biochemical, synthetic construct
What all share (details): 100 mM Tris/HCl pH 7.8, 5 mM MgCl2, 25°C

Assay [1] has as its system Anc7. The procedure, abridged: (§1)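 Ancestral enzyme expressed in E. coli BW25113 (0.5 mM IPTG, overnight at 20°C). Purified by Ni affinity chromatography and size exclusion in 50 mM Tris/HCl pH 7.5, 400 mM NaCl, 2 mM MgCl2. Phosphate release coupled with 0.5 mM inosine, 0.25 U/ml purine nucleoside phosphorylase and 2.5 U/ml xanthine oxidase, at varied substrate concentrations. Reaction started with enzyme. Km fitted to Michaelis–Menten from initial slopes.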

The test system of assay [2] is Anc6. The gist of the method: as §1
The subject of assay [3] is Anc5. The gist of the method:
as §1

As for `N[C@H](COP(=O)(O)O)Cc1c[nH]cn1` [HolP], the Michaelis constant (Km) in assay [1] stood at 122 ± 31 µM; in assay [2] it was 59 ± 12 µM; in assay [3], 698 ± 123 µM.
